Laboratory results from ChEMBL document CHEMBL3997766, “Synthesis and pre-clinical studies of new amino-acid ester thiazolide prodrugs” (Eur J Med Chem, 2017).

Experiments:
Rattus norvegicus [1] = assay: Toxicity in Sprague-Dawley rat administered via oral gavage qd for 28 consecutive days; settings: in vivo
Procedure, shortened: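 Sub-acute study in Sprague-Dawley rats: 10, 30 or 75 mg/kg given orally once a day for 28 consecutive days as a yellow suspension. There were 4 groups of up to 30 rats each (15M/15F), including a control. Body weight, clinical observations and terminal findings were assessed.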

Canis familiaris [2] = assay: Toxicity in Beagle dog assessed as early death at 5 to 25 mg/kg, po administered as gelatin capsule once daily for 28 days measured on day 29; format: organism-based, Canis lupus familiaris; settings: in vivo, 672 h
Procedure, shortened: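 Sub-acute study in Beagle dogs: 5, 15 or 25 mg/kg/day given orally in a single gelatin capsule once a day for 28 consecutive days to assess systemic exposure and toxicity, with NOAEL determination.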

Rattus norvegicus [3] = assay: Toxicity in Sprague-Dawley rat assessed as increase in liver to body weight ratio at 75 mg/kg administered as oral gavage qd for 28 consecutive days measured on day 29; format: organism-based; settings: in vivo
Procedure, shortened: (§1)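 Sub-acute study in Sprague-Dawley rats dosed orally with a suspension at 10, 30 and 75 mg/kg once daily for 28 consecutive days. Four groups of up to 30 rats each (15M/15F).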

Rattus norvegicus [4] = assay: Toxicity in Sprague-Dawley rat assessed as effect on respiratory rate by measuring minute volume dose at 1000 mg/kg administered as single dose via oral gavage; format: organism-based; settings: in vivo
Procedure, shortened: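 Conscious rats in three groups of six (3M/3F) got single oral gavage doses of 100, 300 or 1000 mg/kg, with an untreated control group. Respiratory rate (breaths per minute), tidal volume and minute volume were recorded.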

Rattus norvegicus [5] = assay: Toxicity in Sprague-Dawley rat assessed as eosinophilic cytoplasmic bodies in epithelial cells of duodenum at 75 mg/kg administered as oral gavage qd for 28 consecutive days measured on day 29 by microscopic method; format: organism-based; settings: in vivo; procedure, shortened: as §1
Rattus norvegicus [6] = assay: Elimination half life in Sprague-Dawley rat assessed as Tizoxanide level in plasma at 6.3 mg/kg, iv administered as single dose; format: ADME, organism-based; settings: in vivo
Canis familiaris [7] = assay: Drug metabolism in Beagle dog assessed as tizoxanide level in plasma administered orally as gelatin capsule once daily for 28 days measured on day 1 and 29; format: ADME, Canis lupus familiaris; settings: po, 672 h
Procedure, shortened: (§2)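 Beagle dogs received the drug orally in a single gelatin capsule at 5, 15 or 25 mg/kg once daily for 28 consecutive days in a sub-acute toxicity study assessing systemic exposure.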

Rattus norvegicus [8] = assay: Toxicity in Sprague-Dawley rat assessed as hemorrhage in duodenum at 75 mg/kg administered as oral gavage qd for 28 consecutive days followed by 2 weeks recovery period by microscopic method; format: organism-based; settings: in vivo, 336 h; procedure, shortened: as §1
Rattus norvegicus [9] = assay: Toxicity in Sprague-Dawley rat assessed as increase in spleen to body weight ratio at 75 mg/kg administered as oral gavage qd for 28 consecutive days measured on day 29; format: organism-based; settings: in vivo; procedure, shortened: as §1
Rattus norvegicus [10] = assay: Toxicity in Sprague-Dawley rat assessed as body weight gain at 75 mg/kg administered as oral gavage qd for 28 consecutive days measured during last 3 weeks of dosing; format: organism-based; settings: in vivo, 504 h; procedure, shortened: as §1
Canis familiaris [11] = assay: Toxicity in Beagle dog assessed as organ weight up to 25 mg/kg, po administered as gelatin capsule once daily for 28 days; format: organism-based, Canis lupus familiaris; settings: in vivo, 672 h
Procedure, shortened: (§3)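 Sub-acute study in Beagle dogs dosed orally by gelatin capsule at 5, 15 and 25 mg/kg once a day for 28 consecutive days.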

Rattus norvegicus [12] = assay: Toxicity in Sprague-Dawley rat assessed as eosinophilic cytoplasmic bodies in leukocytes of duodenum at 75 mg/kg administered as oral gavage qd for 28 consecutive days measured on day 29 by microscopic method; format: organism-based; settings: in vivo; procedure, shortened: as §1
Canis familiaris [13] = assay: Toxicity in Beagle dog assessed as effect on urinalysis parameters up to 25 mg/kg, po administered as gelatin capsule once daily for 28 days measured on day 29; format: organism-based, Canis lupus familiaris; settings: in vivo, 672 h; procedure, shortened: as §3
Rattus norvegicus [14] = assay: Toxicity in Sprague-Dawley rat assessed as increase in serum chloride level at 30 mg/kg administered as oral gavage qd for 28 consecutive days followed by 2 weeks recovery period measured on day 43; format: organism-based; settings: in vivo, 336 h; procedure, shortened: as §1
Rattus norvegicus [15] = assay: Toxicity in Sprague-Dawley rat assessed as decrease in urine specific gravity at 30 to 75 mg/kg administered as oral gavage qd for 28 consecutive days followed by 2 weeks recovery period measured on day 43; format: organism-based; settings: in vivo, 336 h; procedure, shortened: as §1
Rattus norvegicus [16] = assay: Toxicity in Sprague-Dawley rat assessed as body weight gain at 75 mg/kg administered as oral gavage qd for 28 consecutive days measured during last 2 weeks of dosing relative to control; format: organism-based; settings: in vivo, 336 h; procedure, shortened: as §1
Rattus norvegicus [17] = assay: Neurotoxicity in Sprague-Dawley rat assessed as decreased abdominal tone at 1000 mg/kg administered via oral gavage as single dose after 4 to 24 hrs; format: toxicity, organism-based; settings: in vivo
Procedure, shortened: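 Three groups of 10 rats (5M/5F) received a single dose by oral gavage of 100, 300 or 1000 mg/kg, and an untreated group served as control. Clinical signs of CNS effects were recorded at 4 and 24 h after treatment.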

Canis familiaris [18] = assay: Toxicity in Beagle dog assessed as emesis at 25 mg/kg, po administered as gelatin capsule once daily for 28 days measured on day 29 followed by 2 weeks recovery period measured on day 43; format: organism-based, Canis lupus familiaris; settings: in vivo; procedure, shortened: as §3
Rattus norvegicus [19] = assay: Toxicity in Sprague-Dawley rat assessed as eosinophilic cytoplasmic bodies in leukocytes of duodenum at 75 mg/kg administered as oral gavage qd for 28 consecutive days followed by 2 weeks recovery period by microscopic method; format: organism-based; settings: in vivo, 336 h; procedure, shortened: as §1
Canis familiaris [20] = assay: Toxicity in Beagle dog assessed as change in food consumption up to 25 mg/kg, po administered as gelatin capsule once daily for 28 days; format: organism-based, Canis lupus familiaris; settings: in vivo, 672 h; procedure, shortened: as §3
Rattus norvegicus [21] = assay: Toxicity in Sprague-Dawley rat assessed as decrease in serum sodium level at 10 to 75 mg/kg administered as oral gavage qd for 28 consecutive days followed by 2 weeks recovery period measured on day 43; format: organism-based; settings: in vivo, 336 h; procedure, shortened: as §1
Rattus norvegicus [22] = assay: Neurotoxicity in Sprague-Dawley rat at 100 to 300 mg/kg, po administered via gavage as single dose after 4 to 24 hrs; format: toxicity, organism-based; settings: in vivo
Procedure, shortened: (§4)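 CNS safety study in rats: single oral-gavage doses of 100, 300 or 1000 mg/kg to 3 groups of 10 (5M/5F), with an untreated control group. Clinical signs (activity, abdominal tone, breathing, tremors, pain response) were recorded at 4 and 24 h after dosing, and mortality was noted.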

Rattus norvegicus [23] = assay: Tmax in Sprague-Dawley rat assessed as Tizoxanide in plasma at 6.3 mg/kg, iv administered as single dose; format: ADME, organism-based; settings: in vivo
Procedure, shortened: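 Rats in groups of three got a single oral dose (30 mg/kg) or a single intravenous injection (6 mg/kg). Serial blood samples were taken at 5, 10, 15 and 30 min and at 1, 2, 4, 8, 23 and 24 h post-dose for plasma drug and glucuronide levels. Bioavailability came from oral versus intravenous AUC after dose correction to 30 mg/kg.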

Canis familiaris [24] = assay: Toxicity in Beagle dog up to 25 mg/kg, po administered as gelatin capsule once daily for 28 days measured on day 29; format: organism-based, Canis lupus familiaris; settings: in vivo, 672 h; procedure, shortened: as §3
Canis familiaris [25] = assay: Cardiotoxicity in Beagle dog up to 25 mg/kg, po administered as gelatin capsule once daily for 28 days measured 1 hr post last dose on one of last 3 days of dosing; format: toxicity, organism-based, Canis lupus familiaris; settings: in vivo; procedure, shortened: as §2
Canis familiaris [26] = assay: Toxicity in Beagle dog up to 25 mg/kg, po administered as gelatin capsule once daily for 28 days by ophthalmoscopic method; format: organism-based, Canis lupus familiaris; settings: in vivo, 672 h; procedure, shortened: as §3
Rattus norvegicus [27] = assay: Toxicity in Sprague-Dawley rat assessed as mortality at 100 to 1000 mg/kg administered as single dose via oral gavage; format: organism-based; settings: in vivo; procedure, shortened: as §4

With `CC(C)(C)[C@H](N)C(=O)Oc1ccccc1C(=O)Nc1ncc([N+](=O)[O-])s1.Cl` as the compound, how does the NOAEL (Rattus norvegicus [1]) read?
Its NOAEL is 10 mg/kg.

And the Activity (Canis familiaris [2])?
The Activity was “Non-Toxic”.

And the Activity (Rattus norvegicus [3])?
The Activity was “Toxic”.

And the Activity (Rattus norvegicus [4])?
The Activity was “Toxic”.

What about the Activity (Rattus norvegicus [5]) of the same compound?
Its Activity is “Toxic”.

What about the “beta t1/2” value (Rattus norvegicus [6]) of the same compound?
The value was 22.8 min.

And the Drug metabolism (Canis familiaris [7])?
The Drug metabolism was “Dose-dependent effect”.

And the Activity (Rattus norvegicus [8])?
The Activity was “Non-Toxic”.

And the Activity (Rattus norvegicus [9])?
The Activity was “Toxic”.

What about the Activity (Rattus norvegicus [10]) of the same compound?
The Activity was “Non-Toxic”.

And the Activity (Canis familiaris [11])?
The Activity was “Non-Toxic”.

What about the Activity (Rattus norvegicus [12]) of the same compound?
The Activity was “Toxic”.

And the Activity (Canis familiaris [13])?
Its Activity is “Non-Toxic”.

What about the Activity (Rattus norvegicus [14]) of the same compound?
The Activity was “Toxic”.

What about the Activity (Rattus norvegicus [15]) of the same compound?
The Activity was “Toxic”.

And the Activity (Rattus norvegicus [16])?
Its Activity is 4 to 5%.

And the Activity (Rattus norvegicus [17])?
Its Activity is “Toxic”.

What about the Activity (Canis familiaris [18]) of the same compound?
The Activity was “Non-Toxic”.

What about the Activity (Rattus norvegicus [19]) of the same compound?
The Activity was “Non-Toxic”.

What about the Activity (Canis familiaris [20]) of the same compound?
The Activity was “Non-Toxic”.

And the Activity (Rattus norvegicus [21])?
The Activity was “Toxic”.

What about the Activity (Rattus norvegicus [22]) of the same compound?
The Activity was “Non-Toxic”.

And the Tmax (Rattus norvegicus [23])?
Its Tmax is 5 min.

What about the Activity (Canis familiaris [24]) of the same compound?
Its Activity is “Non-Toxic”.

And the Activity (Canis familiaris [25])?
Its Activity is “Non-Toxic”.

And the Activity (Canis familiaris [26])?
Its Activity is “Non-Toxic”.

And the Activity (Rattus norvegicus [27])?
The Activity was “Non-Toxic”.
